ChEMBL document CHEMBL1687700, “Discovery of an Orally Efficacious Imidazo[5,1-f][1,2,4]triazine Dual Inhibitor of IGF-1R and IR” (ACS Med Chem Lett, 2010)
Each block holds one compound with its values, some of them ahead of it. Active and inactive are the calls of the source. The rule behind the calls is not given here.

Columns and labels:
[1] = Oral bioavailability in CD-1 mouse at 25 mg/kg administered as single dose; assay type: ADME, organism-based; conditions: in vivo
Mus musculus [2] = assay: Inhibition of IR phosphorylation in human GEO cells xenografted in CD-1 nu/nu mouse at 5 mg/kg, po bid administered for 14 days; assay type: functional; conditions: CD-1, GEO, 336 h
Procedure, shortened: (§1)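 GEO xenografts dosed orally for 14 days (qd or bid); tumors removed after last dose, up to 24 h, for pIGF-1R and pIR content relative to vehicle controls; means ± SE.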

[3] = Oral bioavailability in rhesus monkey at 30 mg/kg administered as single dose; assay type: ADME, organism-based, Macaca mulatta; conditions: in vivo
Procedure, shortened: (§2)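 Rhesus monkey (male), single oral dose of the HCl salt in 40% w/v hydroxypropyl-β-cyclodextrin vehicle; median PK parameters reported; bioavailability referenced to a 5 mg/kg iv dose.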

Mus musculus [4] = assay: Inhibition of IR phosphorylation in human GEO cells xenografted in CD-1 nu/nu mouse at 10 mg/kg, po administered as single dose in 40% Trappsol; assay type: functional; conditions: CD-1, GEO
Procedure, shortened: (§3)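 GEO xenograft mice given a single 10 mg/kg oral dose; tumors and plasma sampled over time; tumor pIGF-1R and pIR content expressed as percentage of vehicle-treated controls alongside plasma drug level; means ± SD.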

[5] = AUC in rhesus monkey at 30 mg/kg, po administered as single dose; assay type: ADME, organism-based, Macaca mulatta; design: dose 30 mg/kg, route oral; conditions: plasma; procedure, shortened: as §2
[6] = Plasma concentration in human GEO cells xenografted CD-1 nu/nu mouse at 10 mg/kg, po administered as single dose in 40% Trappsol upto 8 hrs; assay type: ADME, organism-based; design: dose 10 mg/kg, route oral; procedure, shortened: as §3
Mus musculus [7] = assay: Inhibition of human IGF1R phosphorylation in human GEO cells xenografted in CD-1 nu/nu mouse at 10 mg/kg, po administered as single dose in 40% Trappsol upto 8 hrs; assay type: functional; conditions: CD-1, GEO; procedure, shortened: as §3
[8] = Plasma protein binding in human; assay type: ADME, cell-free; conditions: read-out: PPB (converted)
Procedure, shortened: (§4)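 Plasma protein binding determined by ultracentrifugation in mouse, rat and human plasma; percent bound reported.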

[9] = Plasma concentration in human GEO cells xenografted CD-1 nu/nu mouse at 10 mg/kg, po administered as single dose in 40% Trappsol after 16 hrs; assay type: ADME, organism-based; design: dose 10 mg/kg, route oral; procedure, shortened: as §3
Mus musculus [10] = assay: Inhibition of human IGF1R phosphorylation in human GEO cells xenografted in CD-1 nu/nu mouse at 10 mg/kg, po administered as single dose in 40% Trappsol after 16 hrs; assay type: functional; conditions: CD-1, GEO; procedure, shortened: as §3
[11] = Plasma protein binding in rat; assay type: ADME, cell-free; conditions: read-out: PPB (converted); procedure, shortened: as §4
[12] = Clearance in rhesus monkey at 5 mg/kg, iv administered as single dose; assay type: ADME, organism-based, Macaca mulatta; design: dose 5 mg/kg, route intravenous; conditions: in vivo
Procedure, shortened: (§5)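 Single 5 mg/kg iv dose used to derive clearance and Vss; median values reported per species (female rat, male rhesus monkey).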

Mus musculus [13] = assay: Inhibition of human IGF1R phosphorylation in human GEO cells xenografted in CD-1 nu/nu mouse at 5 mg/kg, po bid administered for 14 days; assay type: functional; conditions: CD-1, GEO, 336 h; procedure, shortened: as §1
[14] = Cmax in CD-1 mouse at 25 mg/kg, po administered as single dose; assay type: ADME, organism-based; design: dose 25 mg/kg, route oral; conditions: in vivo
[15] = Antitumor activity against human GEO cells xenografted in CD-1 nu/nu mouse assessed as tumor growth inhibition at 5 mg/kg, po bid administered for 14 days; assay type: functional; conditions: 336 h, read-out: TGI
Procedure, shortened: (§6)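 Nude mouse xenografts dosed orally (HCl salt in 40% w/v hydroxypropyl-β-cyclodextrin) once or twice daily for 14 days; tumor volume expressed as percentage of initial volume, mean ± SE; body weight monitored.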

Mus musculus [16] = assay: Inhibition of human IGF1R phosphorylation in human GEO cells xenografted in CD-1 nu/nu mouse at 20 mg/kg, po administered once daily for 14 days; assay type: functional; conditions: CD-1, GEO, 336 h; procedure, shortened: as §1
[17] = Volume of distribution at steady state in rhesus monkey at 5 mg/kg, iv administered as single dose; assay type: ADME, organism-based, Macaca mulatta; design: dose 5 mg/kg, route intravenous; conditions: in vivo, read-out: Vdss; procedure, shortened: as §5
[18] = Cmax in rhesus monkey at 30 mg/kg, po administered as single dose; assay type: ADME, organism-based, Macaca mulatta; design: dose 30 mg/kg, route oral; conditions: in vivo; procedure, shortened: as §2
[19] = Antitumor activity against human GEO cells xenografted in CD-1 nu/nu mouse assessed as tumor growth inhibition at 20 mg/kg, po administered once daily for 14 days; assay type: functional; conditions: 336 h, read-out: TGI; procedure, shortened: as §6
[20] = AUC in CD-1 mouse at 25 mg/kg, po administered as single dose; assay type: ADME, organism-based; design: dose 25 mg/kg, route oral; conditions: plasma
Procedure, shortened: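 Single oral dose of 25 mg/kg, given as the HCl salt in 40% w/v hydroxypropyl-β-cyclodextrin, to female mice. Plasma exposure is reported as AUC (ng h/mL), with median values given. CL and Vss come from a separate 5 mg/kg iv dose.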

Mus musculus [21] = assay: Inhibition of human IGF1R phosphorylation in human GEO cells xenografted in CD-1 nu/nu mouse at 10 mg/kg, po bid administered for 14 days; assay type: functional; conditions: CD-1, GEO, 336 h; procedure, shortened: as §1
[22] = Antitumor activity against human GEO cells xenografted in CD-1 nu/nu mouse assessed as tumor growth inhibition at 10 mg/kg, po bid administered for 14 days; assay type: functional; conditions: 336 h, read-out: TGI; procedure, shortened: as §6
[23] = Plasma protein binding in mouse; assay type: ADME, cell-free; conditions: read-out: PPB (converted); procedure, shortened: as §4
NIH3T3 = assay: Antitumor activity against mouse NIH/3T3 cells xenografted in CD-1 nu/nu mouse assessed as tumor growth inhibition at 10 mg/kg, po bid administered for 14 days; assay type: functional; conditions: NIH3T3, 336 h
Mus musculus [24] = assay: Inhibition of human IGF1R phosphorylation in human GEO cells xenografted in CD-1 nu/nu mouse assessed as sustained inhibition measured 24 hrs post last dose at 20 mg/kg, po qd administered for 14 days
[25] = molecular target: RAC-alpha serine/threonine-protein kinase (Homo sapiens) (UniProt P31749); assay: Inhibition of AKT phosphorylation in human GEO cells; assay type: cell-based
Sequence of RAC-alpha serine/threonine-protein kinase (Homo sapiens) (P31749 whole entry): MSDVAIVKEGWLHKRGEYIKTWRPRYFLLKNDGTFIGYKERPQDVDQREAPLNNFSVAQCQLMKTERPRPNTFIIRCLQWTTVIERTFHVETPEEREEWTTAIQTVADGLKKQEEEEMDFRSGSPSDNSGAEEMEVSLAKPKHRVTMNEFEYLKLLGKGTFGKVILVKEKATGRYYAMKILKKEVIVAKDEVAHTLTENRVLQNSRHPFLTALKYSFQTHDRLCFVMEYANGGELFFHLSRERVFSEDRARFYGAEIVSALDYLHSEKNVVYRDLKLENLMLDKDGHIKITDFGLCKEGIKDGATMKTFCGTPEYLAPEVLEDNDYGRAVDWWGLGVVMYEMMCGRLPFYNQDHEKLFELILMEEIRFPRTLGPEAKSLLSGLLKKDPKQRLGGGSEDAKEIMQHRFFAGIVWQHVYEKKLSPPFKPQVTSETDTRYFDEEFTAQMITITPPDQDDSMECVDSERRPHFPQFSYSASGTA

Mus musculus [26] = assay: Increase in blood glucose level in CD-1 nu/nu mouse at 10 mg/kg, po upto 8 hrs; assay type: functional, organism-based; design: dose 10 mg/kg
Procedure, shortened: (§7)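 Blood glucose measured in GEO xenograft mice after the last dose of a 14-day oral dosing study, over a time course to 24 h.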

Mus musculus [27] = assay: Increase in blood glucose level in CD-1 nu/nu mouse at 10 mg/kg, po after 24 hrs; assay type: functional, organism-based; design: dose 10 mg/kg; procedure, shortened: as §7

- bioavailability [1]: 100%
- bioavailability [3]: 97%
- AUC [5]: 31.4 µg·h/mL
- concentration at 8 h [6]: > 4 µM
- fraction unbound [8]: 0.027
- concentration at 16 h [9]: 0.38 µM
- fraction unbound [11]: 0.034
- clearance [12]: 15 mL/min/kg
- Cmax [14]: 35.2 µM
- Vd [17]: 0.55 L/kg
- Cmax [18]: 10.8 µM
- AUC [20]: 240 µg·h/mL
- fraction unbound [23]: 0.015
Compound: C[C@]1(O)C[C@@H](c2nc(-c3ccc4ccc(-c5ccccc5)nc4c3F)c3c(N)ncnn32)C1.Cl
- inhibition in vivo at 5 mg/kg (Mus musculus [2]): 40%
- inhibition in vivo at 10 mg/kg (Mus musculus [4]): 50%
- inhibition in vivo at 10 mg/kg (Mus musculus [7]): > 70%
- inhibition in vivo at 10 mg/kg (Mus musculus [10]): 50%
- inhibition in vivo at 5 mg/kg (Mus musculus [13]): 40%
- inhibition in vivo at 5 mg/kg [15]: 31%
- inhibition in vivo at 20 mg/kg (Mus musculus [16]): > 70%
- inhibition in vivo at 20 mg/kg [19]: 85%
- inhibition in vivo at 10 mg/kg (Mus musculus [21]): > 70%
- inhibition in vivo at 10 mg/kg [22]: 91%
- inhibition in vivo at 10 mg/kg (NIH3T3): 100%

- inhibition [25]: Active
Compound: C[C@]1(O)C[C@@H](c2nc(-c3ccc4ccc(-c5ccccc5)nc4c3F)c3c(N)ncnn32)C1
- inhibition (Mus musculus [24]): Active
- Activity (Mus musculus [26]): Active
- Activity (Mus musculus [27]): inactive
